Bioassay records from PubChem.
NALP1 inh: NALP1 inhibition; S. cerevisiae NALP1/ASC/caspase-1 growth, X-gal OD620, 72 h; inhibition, % at 10 µM; 280,000 compounds, 0.61% hits; AID 2071; in the data active = inhibition mostly above about 24%, no sharp cut-off; inactive = mostly below about 32%
Lmaj promast: Leishmania major promastigote growth inhibition | AID 1063 | Leishmania major promastigotes, resazurin fluorescence viability | inhibition, % at 10 µM | 200,000 compounds, 9% hits; in the data active = inhibition above about 50%;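 note: promastigotes grown with compound for 44 hours at 28 °C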
NLRP3 yeast inh: NALP3 inhibition in yeast | 330,000 compounds, 0.39% hits | Yeast reconstituted NLRP3/ASC/caspase-1, beta-gal luminescence, 24 h | inhibition, % at 10 µM;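 active = inhibition of 50% or more; inactive = inhibition below 50%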;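 note: plate controls were induced DMSO wells for no effect and uninduced yeast grown without galactose for full effect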
PolyA inhibitor: yeast polyadenylation inhibition; S. cerevisiae SKY197-pL101 polyadenylation reporter, beta-gal luminescence; efflux-impaired pdr1/pdr3 knockout yeast; score 100 = 6 SD above DMSO; activity score, % at 12 µM; 300,000 compounds, 0.02% hits; AID 1875;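 active = lowest replicate activity score at least 50, where 100 means six control SD above control mean; inconclusive = lowest score under 50 but half or more replicates reach 50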;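 note: yeast exposed to compound for 9 h at 30 °C; higher score means more reporter readthrough which indicates perturbed polyadenylation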
Calb FLC: C. albicans growth modulation with fluconazole; C. albicans CaCi-2 + fluconazole, Alamar Blue growth, 48 h; growth inhibition, % (no concentration beside the values); 300,000 compounds, 0.57% hits; AID 1979;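 active = growth inhibition above about 58% in most replicates, limit read from the data, passing the limit was not always enough; inconclusive = exactly half the replicates above a set limit; inactive = most replicates below a set limit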;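 note: all wells also contain fluconazole at 8 µg/ml as a sub-toxic cotreatment; 0% = median of DMSO wells and 100% = median of geldanamycin control wells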
T cruzi inh: T. cruzi replication inhibition. inhibition, % (no concentration beside the values). 300,000 compounds, 1.4% hits. AID 1885. T. cruzi beta-gal in NIH3T3, luminescence, 90 h;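 active = mean inhibition across valid replicates above about 55%, limit read from the data; inconclusive = mean below that limit but half or more replicates reach it; inactive = mean below it, under half of replicates reach it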;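 note: signal also drops with host cell toxicity which is not excluded here; 0% = plate median of DMSO wells and 100% = zero luminescence signal; higher percent means less beta-gal luminescence so fewer parasites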
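assay system = mouse NIH/3T3 fibroblasts infected with β-gal-expressing T. cruzi Tulahuen C4 | input = 5,000 NIH/3T3 host cells per well | buffer or medium = DMEM plus 2% FBS | timing = 3 h host attachment, then at least 90 h co-culture | measured by = GalScreen luminescence, 60 min | evaluation = luminescence reflecting intracellular parasite burden, expressed as percent inhibition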
Active calls of the source: *; ? = inconclusive; . = no result shown. The sample as a whole holds a higher share of hits than the screen did.

SMILES | NALP1 inh | Lmaj promast | NLRP3 yeast inh | PolyA inhibitor | Calb FLC | T cruzi inh
CCOc1ccc(NC(=S)N/N=C(\C)Cc2ccc(OC)cc2)cc1 | 5 | 62* | 15 | 14 | -11 | 3
CSc1nn2c(C(F)(F)F)cc(C(F)(F)F)nc2c1C(=O)O | 24 | . | 7 | -8 | 112* | -7
CCC(C)(C)n1nnnc1C(c1cccnc1)N1CCC(Cc2ccccc2)CC1 (configuration not stated) | 11 | 90* | 7 | -104 | -19 | 64*
COc1ccccc1NC(=S)N(CCCN1CCOCC1)Cc1cn(C)c2ccccc12 | 0 | 68* | 12 | -12 | 0 | 2
O=C(NCCO)c1ccc2nc(-c3ccco3)c(-c3ccco3)nc2c1 | -3 | -3 | 5 | 0 | 12 | -1
COc1ccc(N2CCN(C(=O)c3ccccc3NS(=O)(=O)c3ccc(C)cc3)CC2)cc1 | -2 | . | 5 | 27 | 25 | 1
COc1cc(C(=O)O)nc2ccc([N+](=O)[O-])cc12 | -5 | 1 | 16 | 3 | -5 | 4
CCOC(=O)c1c(NC(=O)C(Sc2ccccc2)c2ccccc2)sc(C(N)=O)c1C (configuration not stated) | 6 | 0 | 1 | -19 | 15 | 43
Cc1cc(Nc2ccc3c(c2)OCCO3)c2cc(Cl)ccc2n1 | 37 | 100* | 17 | 7 | 23 | 35
CCCc1ccc(-c2cc(C(=O)N/N=C/c3ccc([N+](=O)[O-])o3)c3ccccc3n2)cc1 | -2 | 100* | 21 | -8 | 2 | 61*
COc1cccc(N2CCN(C(=O)CCNS(=O)(=O)c3ccc4c(c3)c(=O)n(C)c(=O)n4C)CC2)c1 | -10 | 0 | 7 | -3 | -5 | -3
COc1ccc2c(c1)NC(C)(C)C=C2C | -8 | -5 | 9 | 14 | 1 | 66*
O=C(Nc1cccnc1)c1cccc(NC(=O)c2ccco2)c1 | . | 80* | 5 | 9 | . | -2
CC1=CC(C)(C)N2C(=O)C3(C(C#N)=C(N)OC4=C3C(=O)CC(C)(C)C4)c3cccc1c32 (configuration not stated) | 30 | 0 | -4 | 12 | -1 | 10
Clc1ccc(OCCOCCN2CCCCC2)c(Br)c1 | 34 | 100* | 28 | -19 | 24 | 59*
Cc1c(C)[n+](=O)c2c(n1[O-])C(Br)CCC2Br (configuration not stated) | 18 | . | -2 | 0 | -5 | 14
CCNS(=O)(=O)c1ccc(C)c(-n2cnnn2)c1C | 16 | -3 | 6 | -5 | -1 | 11
CCCCN1C(=O)NC(NC(=O)c2ccco2)(C(F)(F)F)C1=O (configuration not stated) | 0 | -2 | 2 | 6 | -13 | -11
N#CC(C(=O)OC1CCCCC1)c1nc2ccccc2nc1N1CCCCC1 (configuration not stated) | 14 | 54* | 15 | 9 | -8 | 67*
Cc1ccc(-c2ccc(/C=C3\C(=O)ON=C3c3ccccc3)o2)c([N+](=O)[O-])c1 | 12 | 98* | 15 | -11 | -8 | -12
O=C(N/N=C1\C/C(=N\NC(=O)c2ccncc2)c2ccccc21)c1ccncc1 | -2 | 73* | 23 | -12 | ? | 21
Cc1c(Cl)cccc1NC(CC(=O)c1ccccc1)C(=O)O (configuration not stated) | 16 | 67* | 2 | -3 | -6 | -20
COC(CN(C(=O)CCl)C(C(=O)NC1CCCCC1)c1ccccc1C)OC (configuration not stated) | 22 | 68* | 10 | 10 | 4 | -8
Cc1cccc(Nc2c3c(nc4ccccc24)CCC3)c1 | 17 | . | 27 | 2 | ? | 32
OCCN1CCN(CC#CCC(c2ccccc2)c2ccccc2)CC1 | 17 | . | -4 | -3 | -3 | 14
SMILES | NALP1 inh | Lmaj promast | NLRP3 yeast inh | PolyA inhibitor | Calb FLC | T cruzi inh
O=C(CNC(=O)c1cccs1)Nc1ncccc1O | . | . | 14 | -16 | -2 | -15
O=C(c1ccc(OC2CCN(CCc3ccccc3)CC2)cc1)N1CCCC(CO)C1 (configuration not stated) | 0 | -1 | 1 | 7 | -3 | -19
CC1CN(C(=O)c2cc3cc([N+](=O)[O-])ccc3s2)CC(C)O1 (configuration not stated) | 7 | -4 | 22 | 8 | -3 | -7
CC1CCCCN1S(=O)(=O)c1ccc(S(=O)(=O)N(Cc2ccccc2)Cc2ccco2)cc1 (configuration not stated) | 7 | 69* | 15 | 1 | -3 | 71*
CC1=Nn2c(nnc2-c2ccc(F)cc2)SC1 | 31 | -2 | 13 | 24 | 1 | -19
COC(=O)CNC(=O)C1CCN(S(=O)(=O)c2cnc[nH]2)CC1 | 17 | . | 17 | -20 | -1 | 6
CCn1c(=O)c([N+](=O)[O-])c(NCC(O)c2ccccc2)c2ccccc21 (configuration not stated) | 22 | 100* | 13 | 10 | -2 | 41
CCCC(=O)Nc1ccc(Cl)c(NC(=S)NC(=O)C(C)C)c1 | 6 | 100* | -3 | 7 | -7 | 14
CC1CCCCN1S(=O)(=O)c1ccc(C(=O)Nc2nnc(-c3ccccc3Cl)o2)cc1 (configuration not stated) | -7 | 99* | 14 | -3 | 10 | 36
CCNC(=S)N(CCCO)Cc1cc2cc3c(cc2[nH]c1=O)OCCO3 | 0 | . | -6 | -8 | -1 | 21
O=C(NC1CCCc2ccccc21)C(Cc1ccccc1)NS(=O)(=O)c1cccs1 (configuration not stated) | 20 | 77* | 5 | -14 | -4 | 2
CCOC(=O)c1cn2ccc(C)cc2n1 | 10 | -3 | 5 | 2 | -15 | -27
Cc1csc(NC(=O)CSc2nnc(-c3ccoc3C)n2C(C)c2ccccc2)n1 (configuration not stated) | . | . | -12 | 4 | -5 | 0
COc1ccc(NS(=O)(=O)c2cccc(NC(=O)c3ccc(Cl)nc3)c2)cc1 | 4 | 61* | -4 | 11 | -4 | -41
CN=C1SC(CC(=O)Nc2c(C)cccc2C)C(=O)N1/N=C/c1cccs1 (configuration not stated) | 20 | 55* | 21 | 1 | 0 | 2
Cc1cc(C)cc(NC(=O)CC23CC4CC(C2)CC(n2nnc(C)n2)(C4)C3)c1 | -29 | 46 | 7 | -9 | 9 | 1
CCNC(=O)/C(C#N)=C/c1c(N2CCN(Cc3ccc4c(c3)OCO4)CC2)nc2c(C)cccn2c1=O | 26 | 55* | . | -2 | 13 | 35
Cc1nccn1CCOc1ccccc1Cl | -1 | . | 14 | 10 | -1 | -18
COc1ccc2[nH]c3c(N4CCC(O)(c5cccc(C(F)(F)F)c5)CC4)ncnc3c2c1 | -1 | 100* | 22 | 9 | 10 | 24
CC(C)Oc1cccc(C(=O)NC(=S)Nc2cccnc2)c1 | 8 | -9 | -20 | -1 | 0 | -12
N#C/C(=C\c1ccc(C(=O)O)cc1)S(=O)(=O)c1cc(Br)ccc1Br | -23 | -9 | 13 | 7 | -1 | -20
O=C(Nc1nccs1)C1CC(=O)N(c2ccc(Cl)cc2)C1 (configuration not stated) | 3 | 1 | -3 | 14 | 30 | -13
Cc1ccc(O)c(CNc2cccc(C)n2)c1 | 32 | . | 45 | 4 | 3 | 1
Cn1c(NCCN(CCO)CCCc2ccc([N+](=O)[O-])cc2)cc(=O)n(C)c1=O | . | . | 9 | 11 | -3 | -19
CCOc1ccc(N2C(=O)/C(=C/c3cc(OC)c(OC)c(OC)c3)N(CC(=O)OC)C2=S)cc1 | 6 | 100* | 17 | -3 | 8 | 8
